{"data": "Measured values collected from several papers", "organism": "Pseudomonas aeruginosa"}
{"Structure (SMILES)": "CCCCCCCCCCCCCC(O)CC(O)CO (centres unmarked)", "assay": "microbial growth, broth dilution", "test system": "ATCC27853", "measurement": "IC50", "result": "> 200 µg/mL"}
{"Structure (SMILES)": "CC(C)Oc1c(NC(=O)c2ccc(NC(=O)[C@H](CC(N)=O)NC(=O)c3ccc(NC(=O)c4ccc(S(C)(=O)=O)cc4)cc3)cc2)ccc(C(=O)Nc2ccc(C(=O)O)cc2)c1O", "assay": "microbial growth", "test system": "PA14", "measurement": "MIC", "result": "> 64 µg/mL"}
{"Structure (SMILES)": "CN[C@H](CC(C)C)C(=O)N[C@H]1C(=O)N[C@@H](CC(N)=O)C(=O)N[C@H]2C(=O)N[C@H]3C(=O)N[C@H](C(=O)N[C@H](C(=O)O)c4cc(O)cc(O)c4-c4cc3ccc4O)[C@H](O)c3ccc(c(Cl)c3)Oc3cc2cc(c3O[C@@H]2O[C@H](CO)[C@@H](O)[C@H](O)[C@H]2O[C@H]2C[C@](C)(N)[C@H](O)[C@H](C)O2)Oc2ccc(cc2Cl)[C@H]1O", "assay": "microbial killing, broth dilution", "test system": "ATCC9027", "measurement": "MBC", "result": "> 128 µM"}
{"Structure (SMILES)": "C#CCCCCCCCCCCCC(O)CC(O)CO (centres unmarked)", "assay": "microbial growth, broth dilution", "test system": "ATCC27853", "measurement": "IC50", "result": "> 200 µg/mL"}
{"Structure (SMILES)": "COc1cc(C=CC(=O)CC(c2ccc([N+](=O)[O-])cc2)n2ccnc2)ccc1O (centres unmarked)", "assay": "microbial growth, disc diffusion", "test system": "ATCC27853", "conditions": "250 µg/mL", "measurement": "inhibition zone", "result": "6 mm"}
{"Structure (SMILES)": "CC1(C)SC2C(NC(=O)C(NC(=O)C3=C(O)C4CCCN4C3=O)c3ccccc3)C(=O)N2C1C(=O)O (centres unmarked)", "assay": "microbial growth, well diffusion", "test system": "PAO1", "conditions": "200 µM", "measurement": "inhibition zone", "result": "12 mm"}
{"Structure (SMILES)": "C[C@H]1NCc2cc(-c3ccc4c(=O)c(C(=O)O)cn(C5CC5)c4c3OC(F)F)ccc21", "assay": "microbial growth, broth dilution", "conditions": "clinical isolate", "measurement": "MIC50", "result": "2 µg/mL"}
{"Structure (SMILES)": "CC(C)Oc1c(NC(=O)c2ccc(NC(=O)[C@H](CC(N)=O)NC(=O)c3ccc(NC(=O)c4ccc(C#N)c(Cl)c4)cc3)cc2)ccc(C(=O)Nc2ccc(C(=O)O)cc2)c1O", "assay": "microbial growth", "test system": "PA14", "measurement": "MIC", "result": "> 64 µg/mL"}
{"Structure (SMILES)": "COc1cc(C=Cc2cc(-c3ccc(N(C)C)cc3)nc(O)n2)ccc1O", "assay": "microbial growth, disc diffusion", "test system": "ATCC27853", "conditions": "500 µg/mL", "measurement": "inhibition zone", "result": "7.67 mm"}
{"Structure (SMILES)": "O=c1cccccc1SSc1cccccc1=O", "assay": "microbial growth, broth dilution", "test system": "ATCC27853", "measurement": "MIC80", "result": "> 71.4 µM"}
{"Structure (SMILES)": "CCCCCCCC(=O)Oc1c(C)c(O)c(C(=O)/C=C/c2ccccc2)c(OC)c1C", "assay": "microbial killing, broth dilution", "test system": "ATCC27853", "measurement": "MBC", "result": "> 5000 µg/mL"}
{"Structure (SMILES)": "CC(C)Oc1c(NC(=O)c2ccc(NC(=O)[C@H](CC(N)=O)NC(=O)c3ccc(NC(=O)C(C)Oc4ccc(C#N)cc4)cc3)cc2)ccc(C(=O)Nc2ccc(C(=O)O)cc2)c1O (some centres unmarked)", "assay": "microbial growth", "test system": "PA14", "measurement": "MIC", "result": "> 64 µg/mL"}
{"Structure (SMILES)": "CCCCCCCCCC(=O)Oc1c(C)c(O)c(C(=O)/C=C/c2ccccc2)c(OC)c1C", "assay": "microbial killing, broth dilution", "test system": "ATCC27853", "measurement": "MBC", "result": "> 5000 µg/mL"}
{"Structure (SMILES)": "CC1(C)SC2C(NC(=O)C(NC(=O)C3=C(O)C(Cc4ccsc4)NC3=O)c3ccccc3)C(=O)N2C1C(=O)O (centres unmarked)", "assay": "microbial growth, well diffusion", "test system": "PAO1", "conditions": "200 µM", "measurement": "inhibition zone", "result": "11 mm"}
{"Structure (SMILES)": "COc1c(C)c(O)c(C)c(O)c1C(=O)/C=C/c1ccccc1", "assay": "microbial killing, broth dilution", "test system": "ATCC27853", "measurement": "MBC", "result": "> 5000 µg/mL"}
{"Structure (SMILES)": "CC[C@H](C)[C@H](NC(=O)OCC1c2ccccc2-c2ccccc21)C(=O)Sc1cccccc1=O", "assay": "microbial growth, broth dilution", "test system": "ATCC27853", "measurement": "MIC80", "result": "> 71.4 µM"}
{"Structure (SMILES)": "CCCCCC(=O)Oc1c(C)c(O)c(C(=O)/C=C/c2ccccc2)c(OC)c1C", "assay": "microbial killing, broth dilution", "test system": "ATCC27853", "measurement": "MBC", "result": "> 5000 µg/mL"}
{"Structure (SMILES)": "CC1(C)S[C@@H]2[C@H](NC(=O)C(C(=O)O)c3ccccc3)C(=O)N2[C@H]1C(=O)O (some centres unmarked)", "assay": "microbial growth, well diffusion", "test system": "PAO1", "conditions": "200 µM", "measurement": "inhibition zone", "result": "9.3 mm"}
{"Structure (SMILES)": "O=C(O)c1cn(C2CC2)c2cc(N3CCNCC3)c(F)cc2c1=O", "assay": "microbial growth, disc diffusion", "conditions": "100 µg/mL, 24 h", "measurement": "inhibition zone", "result": "16 mm"}
{"Structure (SMILES)": "O=c1cccccc1S", "assay": "microbial growth, broth dilution", "test system": "ATCC27853", "measurement": "MIC80", "result": "> 71.4 µM"}
{"Structure (SMILES)": "COc1c(C)c(OS(=O)(=O)c2ccc3ccccc3c2)c(C)c(OS(=O)(=O)c2ccc3ccccc3c2)c1C(=O)/C=C/c1ccccc1", "assay": "microbial killing, broth dilution", "test system": "ATCC27853", "measurement": "MBC", "result": "> 5000 µg/mL"}
{"Structure (SMILES)": "CC1(C)S[C@@H]2[C@H](NC(=O)[C@H](N)c3ccc(O)cc3)C(=O)N2[C@H]1C(=O)O", "assay": "microbial growth, disc diffusion", "test system": "ATCC27853", "conditions": "250 µg/mL", "measurement": "inhibition zone", "result": "9.38 mm"}
{"Structure (SMILES)": "COc1c(C)c(OC(C)=O)c(C)c(O)c1C(=O)/C=C/c1ccccc1", "assay": "microbial killing, broth dilution", "test system": "ATCC27853", "measurement": "MBC", "result": "> 5000 µg/mL"}
{"Structure (SMILES)": "COc1cc(Cc2cnc(N)nc2N)cc(OC)c1OC", "assay": "microbial killing, broth dilution", "conditions": "48 h", "measurement": "MBC", "result": "16 µg/mL"}
{"Structure (SMILES)": "COc1c(C)c(OCc2ccccc2)c(C)c(O)c1C(=O)/C=C/c1ccccc1", "assay": "microbial killing, broth dilution", "test system": "ATCC27853", "measurement": "MBC", "result": "> 5000 µg/mL"}
{"Structure (SMILES)": "CC(C)Oc1c(NC(=O)c2ccc(NC(=O)[C@H](CC(N)=O)NC(=O)c3ccc(-c4nn[nH]c4-c4ccc(C#N)cc4)cc3)cc2)ccc(C(=O)Nc2ccc(C(=O)O)cc2)c1O", "assay": "microbial growth", "test system": "PA14", "measurement": "MIC", "result": "> 64 µg/mL"}
{"Structure (SMILES)": "O=C(Sc1cccccc1=O)c1cccc(C(F)(F)F)c1", "assay": "microbial growth, broth dilution", "test system": "ATCC27853", "measurement": "MIC80", "result": "> 71.4 µM"}
{"Structure (SMILES)": "COc1cc(C=Cc2cc(-c3ccccc3)nc(O)n2)ccc1O", "assay": "microbial growth, disc diffusion", "test system": "ATCC27853", "conditions": "250 µg/mL", "measurement": "inhibition zone", "result": "6 mm"}
{"Structure (SMILES)": "O=c1cccccc1Sc1cccccc1=O", "assay": "microbial growth, broth dilution", "test system": "ATCC27853", "measurement": "MIC80", "result": "> 71.4 µM"}
{"Structure (SMILES)": "CC(C)Oc1c(NC(=O)c2ccc(NC(=O)[C@H](CC(N)=O)NC(=O)c3cccc(NC(=O)c4ccc(C#N)cc4)c3)cc2)ccc(C(=O)Nc2ccc(C(=O)O)cc2)c1O", "assay": "microbial growth", "test system": "PA14", "measurement": "MIC", "result": "> 64 µg/mL"}
{"Structure (SMILES)": "COc1c(C)c(OC)c2c(c1C)OC(c1ccccc1)CC2=O (centres unmarked)", "assay": "microbial killing, broth dilution", "test system": "ATCC27853", "measurement": "MBC", "result": "> 5000 µg/mL"}
{"Structure (SMILES)": "CC(C)Oc1c(NC(=O)c2ccc(NC(=O)[C@H](CC(N)=O)NC(=O)c3ccc(CNC(=O)c4ccc(C#N)cc4)cc3)cc2)ccc(C(=O)Nc2ccc(C(=O)O)cc2)c1O", "assay": "microbial growth", "test system": "PA14", "measurement": "MIC", "result": "> 64 µg/mL"}
{"Structure (SMILES)": "O=C(Sc1cccccc1=O)c1ccccc1", "assay": "microbial growth, broth dilution", "test system": "ATCC27853", "measurement": "MIC80", "result": "> 71.4 µM"}
{"Structure (SMILES)": "COc1cc(C=CC(=O)CC(c2ccc(N(C)C)cc2)n2ccnc2)ccc1O (centres unmarked)", "assay": "microbial growth, disc diffusion", "test system": "ATCC27853", "conditions": "500 µg/mL", "measurement": "inhibition zone", "result": "23.3 mm"}
{"Structure (SMILES)": "CC1(C)SC2C(NC(=O)C(NC(=O)C3=C(O)C(Cc4ccccc4)NC3=O)c3ccccc3)C(=O)N2C1C(=O)O (centres unmarked)", "assay": "microbial growth, well diffusion", "test system": "PAO1", "conditions": "200 µM", "measurement": "inhibition zone", "result": "10.7 mm"}
